Measurements: ChEMBL document CHEMBL2407001, “Synthesis, in vitro antifungal activity and in silico study of 3-(1,2,4-triazol-1-yl)flavanones” (2013)
Values after ≈ are worked out from the molar mass of the structure shown.

Tests used:
Type in all cases: functional
Candida albicans [1] = experiment: Ratio of fluconazole MIC to compound MIC for Candida albicans ATCC 10231
Saccharomyces cerevisiae [2] = experiment: Ratio of fluconazole MIC to compound MIC for Saccharomyces cerevisiae NCYC 694
Aspergillus niger = experiment: Antifungal activity against Aspergillus niger ATCC 16404 after 24 to 72 hrs by microdilution method
In short: (§1)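 Broth microdilution MIC in U-bottom 96-well plates. Compound stock made in Sabouraud dextrose broth/DMSO (9:1) and serially diluted with SDB. Fungal suspension (1 × 10^3 CFU/mL) added to give a final inoculum of 0.5 × 10^3 CFU/mL. Plates incubated at 35 °C and read at 24, 48 and 72 h. MIC is the lowest concentration with no visible growth compared with a drug-free control well.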

Saccharomyces cerevisiae [3] = experiment: Antifungal activity against Saccharomyces cerevisiae ATCC 9763 after 24 to 72 hrs by microdilution method; in short: as §1
Saccharomyces cerevisiae [4] = experiment: Antifungal activity against Saccharomyces cerevisiae NCYC 694 after 24 to 72 hrs by microdilution method; in short: as §1
Nakaseomyces glabratus = experiment: Antifungal activity against Candida glabrata ATCC 90030 after 24 to 72 hrs by microdilution method; in short: as §1
Candida albicans [5] = experiment: Antifungal activity against Candida albicans ATCC 10231 after 24 to 72 hrs by microdilution method; in short: as §1

SMILES | Ratio (Candida albicans [1]) | Ratio (Saccharomyces cerevisiae [2]) | MIC (Aspergillus niger) [µg/mL] | MIC (Saccharomyces cerevisiae [3]) [µg/mL] | MIC (Saccharomyces cerevisiae [4]) [µg/mL] | MIC (Nakaseomyces glabratus) [µg/mL] | MIC (Candida albicans [5]) [µg/mL]
O=C1c2ccccc2O[C@@H](c2ccc(F)cc2)[C@@H]1n1cncn1 (relative stereo) | 8 | 16 | > 62.5 | 3.9 (≈ 12.6 µM) | 0.98 (≈ 3.17 µM) | 31.3 (≈ 101 µM) | 3.9 (≈ 12.6 µM)
O=C1c2ccccc2O[C@@H](c2ccccc2Cl)[C@@H]1n1cncn1.O=[N+]([O-])O (relative stereo) | – | – | > 62.5 | 125 | > 125 | > 62.5 | > 125
COc1ccc([C@@H]2Oc3ccccc3C(=O)[C@H]2n2cncn2)cc1 (relative stereo) | – | – | > 62.5 | 125 (≈ 389 µM) | > 125 | > 62.5 | > 125
O=C1c2ccccc2O[C@@H](c2cccc(Cl)c2)[C@@H]1n1cncn1 (relative stereo) | 8 | 8 | > 62.5 | > 125 | 1.95 (≈ 5.99 µM) | 62.5 (≈ 192 µM) | 3.9 (≈ 12 µM)
CC(=O)N1CCN(c2ccc(OCC3COC(Cn4ccnc4)(c4ccc(Cl)cc4Cl)O3)cc2)CC1 (stereo unspecified) [KETOCONAZOLE] | – | – | 15.6 (≈ 29.4 µM) | – | – | – | –
COc1cccc([C@@H]2Oc3ccccc3C(=O)[C@H]2n2cncn2)c1 (relative stereo) | – | – | > 62.5 | > 125 | > 125 | > 62.5 | > 125
O/N=C1\c2ccccc2O[C@@H](c2ccccc2)[C@@H]1n1cncn1 (relative stereo) | – | – | > 62.5 | 125 (≈ 408 µM) | > 125 | > 62.5 | > 125
COc1ccccc1[C@@H]1Oc2ccccc2C(=O)[C@H]1n1cncn1.O=[N+]([O-])O (relative stereo) | – | – | > 62.5 | > 125 | > 125 | > 62.5 | > 125
OC(Cn1cncn1)(Cn1cncn1)c1ccc(F)cc1F [FLUCONAZOLE] | – | – | > 125 | 15.6 (≈ 50.9 µM) | 15.6 (≈ 50.9 µM) | 31.3 (≈ 102 µM) | 31.3 (≈ 102 µM)
O=C1c2ccccc2O[C@@H](c2ccc(Cl)cc2)[C@@H]1n1cncn1 (relative stereo) | – | – | > 62.5 | 3.9 (≈ 12 µM) | > 125 | > 62.5 | 3.9 (≈ 12 µM)
O=C1c2ccccc2O[C@@H](c2cccc(F)c2)[C@@H]1n1cncn1 (relative stereo) | 2 | – | > 62.5 | 15.6 (≈ 50.4 µM) | > 125 | > 62.5 | 15.6 (≈ 50.4 µM)
Cc1ccc([C@@H]2Oc3ccccc3C(=O)[C@H]2n2cncn2)cc1 (relative stereo) | – | – | > 62.5 | > 125 | > 125 | > 62.5 | > 125
O=C1c2ccccc2O[C@@H](c2ccc(Cl)cc2Cl)[C@@H]1n1cncn1 (relative stereo) | – | – | > 62.5 | 31.3 (≈ 86.9 µM) | 31.3 (≈ 86.9 µM) | > 62.5 | 125 (≈ 347 µM)
O/N=C1\c2ccccc2O[C@@H](c2ccc(Cl)cc2Cl)[C@@H]1n1cncn1 (relative stereo) | – | – | > 62.5 | 62.5 (≈ 167 µM) | > 125 | > 62.5 | > 125
O=C1c2ccccc2O[C@@H](c2ccccc2)[C@@H]1n1cncn1 (relative stereo) | – | – | > 62.5 | 125 (≈ 429 µM) | > 125 | > 62.5 | 31.3 (≈ 107 µM)
